Measurements published in ChEMBL document CHEMBL2439987, “TRPV1 antagonist with high analgesic efficacy: 2-Thio pyridine C-region analogues of 2-(3-fluoro-4-methylsulfonylaminophenyl)propanamides” (Bioorg Med Chem, 2013).
The source made the active and inactive calls. No cut-off for these calls is given here.

What was measured:
[1] = target: T1, Transient receptor potential cation channel subfamily V member 1 (Homo sapiens, UniProt Q8NER1); assay: Antagonist activity at human TRPV1 expressed in CHOK1 cells assessed as inhibition of capsaicin-induced activity by FLIPR assay; type: cell-based, CHO-K1
T1 sequence (Q8NER1 whole entry): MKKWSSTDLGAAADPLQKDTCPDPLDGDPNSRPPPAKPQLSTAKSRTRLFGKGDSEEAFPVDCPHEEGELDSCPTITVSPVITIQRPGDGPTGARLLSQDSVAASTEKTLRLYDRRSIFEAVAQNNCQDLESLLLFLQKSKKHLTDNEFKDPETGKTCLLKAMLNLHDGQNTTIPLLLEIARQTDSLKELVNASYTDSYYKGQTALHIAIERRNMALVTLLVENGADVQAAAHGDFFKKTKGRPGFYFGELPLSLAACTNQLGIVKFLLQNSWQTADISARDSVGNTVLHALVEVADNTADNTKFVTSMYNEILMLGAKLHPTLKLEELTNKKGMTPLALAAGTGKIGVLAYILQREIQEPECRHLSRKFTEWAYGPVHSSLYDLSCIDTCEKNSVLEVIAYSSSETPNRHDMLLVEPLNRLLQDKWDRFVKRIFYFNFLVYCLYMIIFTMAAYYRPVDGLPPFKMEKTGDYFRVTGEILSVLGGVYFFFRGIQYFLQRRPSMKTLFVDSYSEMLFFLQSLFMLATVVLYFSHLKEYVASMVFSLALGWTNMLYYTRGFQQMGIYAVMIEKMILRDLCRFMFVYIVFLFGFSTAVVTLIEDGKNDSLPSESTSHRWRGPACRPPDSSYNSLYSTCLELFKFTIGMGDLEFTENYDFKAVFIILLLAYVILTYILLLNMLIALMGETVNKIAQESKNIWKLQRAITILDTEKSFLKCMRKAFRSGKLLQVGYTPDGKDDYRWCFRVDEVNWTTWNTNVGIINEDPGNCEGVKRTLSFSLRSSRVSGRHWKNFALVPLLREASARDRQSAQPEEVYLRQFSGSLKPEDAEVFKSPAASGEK

[2] = target: T1, Transient receptor potential cation channel subfamily V member 1; assay: Antagonist activity at human TRPV1 expressed in CHOK1 cells assessed as inhibition of pH-induced activity by FLIPR assay; type: cell-based, CHO-K1; details: for inhibition: CHO-K1
[3] = system: Rattus norvegicus; assay: Analgesic activity in CCI-induced Sprague-Dawley rat neuropathic pain model assessed as reduction in paw withdrawal measured 45 mins after po administration; type: functional
Outline: (§1)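 Chronic constriction injury (Bennett model) of neuropathic pain in rats, read out as cold allodynia. Compound given orally and compared with vehicle. Effect expressed as % maximal possible effect (MPE), with n = 10 per group, mean ± SEM, and p < 0.05 versus vehicle. ED50 taken from the dose–response.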

[4] = target: T1, Transient receptor potential cation channel subfamily V member 1; assay: Antagonist activity at human TRPV1 expressed in CHOK1 cells assessed as inhibition of N-arachidonoyl dopamine-induced activity after 5 mins by FLIPR assay
[5] = target: T1, Transient receptor potential cation channel subfamily V member 1; assay: Antagonist activity at human TRPV1 expressed in CHOK1 cells assessed as inhibition of 45 degC heat-induced activity after 5 mins by FLIPR assay; type: cell-based, CHO-K1
[6] = system: Rattus norvegicus; assay: Analgesic activity in CCI-induced Sprague-Dawley rat neuropathic pain model assessed as reduction in paw withdrawal at 10 mg/kg, po measured 45 mins post compound administration relative to control; type: functional; outline: as §1
[7] = system: Mus musculus; assay: Inhibition of capsaicin-induced hypothermia in NMRI mouse at 0.3 mg/kg, po administered 15 mins prior challenge measured at 30 mins post-challenge; type: functional, organism-based; set-up: dose 0.3 mg/kg

CC(C(=O)NCc1ccc(C(F)(F)F)nc1SCCCO)c1ccc(NS(C)(=O)=O)c(F)c1 (centres undefined)
Ki ([1]; cho-k1): Not Active

CC(C(=O)NCc1ccc(C(F)(F)F)nc1SCc1cccc(C(F)(F)F)c1)c1ccc(NS(C)(=O)=O)c(F)c1 (centres undefined)
Ki ([1]; read-out: Ki): 3.9 nM | IC50 [2]: 71 nM

CC(C(=O)NCc1ccc(C(F)(F)F)nc1SC1CCCCC1)c1ccc(NS(C)(=O)=O)c(F)c1 (centres undefined)
inhibition [2]: inactive

CC(C(=O)NCc1ccc(C(F)(F)F)nc1SCCCN(C)C)c1ccc(NS(C)(=O)=O)c(F)c1 (centres undefined)
Ki ([1]; read-out: Ki): 27.4 nM | IC50 [2]: 1500 nM

CC1CCN(CCCSc2nc(C(F)(F)F)ccc2CNC(=O)C(C)c2ccc(NS(C)(=O)=O)c(F)c2)CC1 (centres undefined)
Ki ([1]; read-out: Ki): 2.9 nM | IC50 [2]: 217 nM

CC(C(=O)NCc1ccc(C(F)(F)F)nc1SCc1ccc(Cl)cc1)c1ccc(NS(C)(=O)=O)c(F)c1 (centres undefined)
Ki ([1]; read-out: Ki): 8.7 nM | IC50 [2]: 674 nM

CC(C(=O)NCc1ccc(C(F)(F)F)nc1S(=O)(=O)C1CCCCC1)c1ccc(NS(C)(=O)=O)c(F)c1 (centres undefined)
Ki ([1]; cho-k1): Not Active | inhibition [2]: inactive

CC(C(=O)NCc1ccc(C(F)(F)F)nc1SCCc1ccccc1)c1ccc(NS(C)(=O)=O)c(F)c1 (centres undefined)
Ki ([1]; read-out: Ki): 1.9 nM | IC50 [2]: 111 nM

CC(C(=O)NCc1ccc(C(F)(F)F)nc1SCCCN1CCCC1)c1ccc(NS(C)(=O)=O)c(F)c1 (centres undefined)
Ki ([1]; read-out: Ki): 3.3 nM | IC50 [2]: 312 nM

C[C@H](C(=O)NCc1ccc(C(F)(F)F)nc1SC1CCCCC1)c1ccc(NS(C)(=O)=O)c(F)c1
Ki ([1]; read-out: Ki): 0.4 nM | Activity [3]: Dose-dependent effect | ED50 ([3]; 0.75 h): 0.19 mg/kg | Ki [4]: 0.05 nM | IC50 [5]: 22.3 nM | %max [6]: 75% | inhibition [7]: Active | IC50 [2]: > 1000 nM

C[C@H](C(=O)NCc1ccc(C(C)(C)C)cc1)c1ccc(NS(C)(=O)=O)c(F)c1
Ki ([1]; read-out: Ki): 28 nM | IC50 [2]: 1280 nM

CC(C(=O)NCc1ccc(C(F)(F)F)nc1SCCCN1CCCCC1)c1ccc(NS(C)(=O)=O)c(F)c1 (centres undefined)
Ki ([1]; read-out: Ki): 3 nM | IC50 [2]: 250 nM

CC(C(=O)NCc1ccc(C(F)(F)F)nc1SCCCBr)c1ccc(NS(C)(=O)=O)c(F)c1 (centres undefined)
Ki ([1]; read-out: Ki): 7 nM | IC50 [2]: 68 nM

CCCCCCSc1nc(C(F)(F)F)ccc1CNC(=O)C(C)c1ccc(NS(C)(=O)=O)c(F)c1 (centres undefined)
Ki ([1]; read-out: Ki): 5.6 nM | IC50 [2]: 719 nM

COc1ccc(CSc2nc(C(F)(F)F)ccc2CNC(=O)C(C)c2ccc(NS(C)(=O)=O)c(F)c2)cc1 (centres undefined)
Ki ([1]; read-out: Ki): 2.3 nM | IC50 [2]: 279 nM

CCC1CCC(Sc2nc(C(F)(F)F)ccc2CNC(=O)C(C)c2ccc(NS(C)(=O)=O)c(F)c2)CC1 (centres undefined)
Ki ([1]; read-out: Ki): 1 nM | inhibition [2]: inactive

CC(C)CCSc1nc(C(F)(F)F)ccc1CNC(=O)C(C)c1ccc(NS(C)(=O)=O)c(F)c1 (centres undefined)
Ki ([1]; read-out: Ki): 0.7 nM | IC50 [2]: 82 nM

CC(C(=O)NCc1ccc(C(F)(F)F)nc1SC1CCC(C(C)(C)C)CC1)c1ccc(NS(C)(=O)=O)c(F)c1 (centres undefined)
Ki ([1]; read-out: Ki): 2.6 nM | IC50 [2]: 89.6 nM

COC(=O)CCSc1nc(C(F)(F)F)ccc1CNC(=O)C(C)c1ccc(NS(C)(=O)=O)c(F)c1 (centres undefined)
Ki ([1]; read-out: Ki): 48.2 nM | IC50 [2]: 1100 nM

CC(C(=O)NCc1ccc(C(F)(F)F)nc1SCC(F)(F)F)c1ccc(NS(C)(=O)=O)c(F)c1 (centres undefined)
Ki ([1]; read-out: Ki): 4.3 nM | inhibition [2]: inactive

CC(C(=O)NCc1ccc(C(F)(F)F)nc1SC1CCCC1)c1ccc(NS(C)(=O)=O)c(F)c1 (centres undefined)
Ki ([1]; read-out: Ki): 1.2 nM | inhibition [2]: inactive

CCCCCSc1nc(C(F)(F)F)ccc1CNC(=O)C(C)c1ccc(NS(C)(=O)=O)c(F)c1 (centres undefined)
Ki ([1]; read-out: Ki): 2.5 nM | IC50 [2]: 95.6 nM

CC(C(=O)NCc1ccc(C(F)(F)F)nc1SCC1CCCCC1)c1ccc(NS(C)(=O)=O)c(F)c1 (centres undefined)
Ki ([1]; read-out: Ki): 2.3 nM | IC50 [2]: 254 nM

Cc1ccc(CSc2nc(C(F)(F)F)ccc2CNC(=O)C(C)c2ccc(NS(C)(=O)=O)c(F)c2)cc1 (centres undefined)
Ki ([1]; read-out: Ki): 3.2 nM | IC50 [2]: 764 nM

CC(C(=O)NCc1ccc(C(F)(F)F)nc1SCCC(=O)N1CCCC1)c1ccc(NS(C)(=O)=O)c(F)c1 (centres undefined)
Ki ([1]; read-out: Ki): 85 nM | inhibition [2]: inactive

CC(C(=O)NCc1ccc(C(F)(F)F)nc1SCc1ccco1)c1ccc(NS(C)(=O)=O)c(F)c1 (centres undefined)
Ki ([1]; read-out: Ki): 14.6 nM | inhibition [2]: inactive

CC1CCC(Sc2nc(C(F)(F)F)ccc2CNC(=O)C(C)c2ccc(NS(C)(=O)=O)c(F)c2)CC1 (centres undefined)
Ki ([1]; read-out: Ki): 0.5 nM | IC50 [2]: 180 nM

CC(C(=O)NCc1ccc(C(F)(F)F)nc1SCCCN1CCOCC1)c1ccc(NS(C)(=O)=O)c(F)c1 (centres undefined)
Ki ([1]; cho-k1): Not Active | inhibition [2]: inactive

CC(C(=O)NCc1ccc(C(F)(F)F)nc1[S+]([O-])C1CCCCC1)c1ccc(NS(C)(=O)=O)c(F)c1 (centres undefined)
Ki ([1]; cho-k1): Not Active | inhibition [2]: inactive

CC(C(=O)NCc1ccc(C(F)(F)F)nc1SCCC(=O)O)c1ccc(NS(C)(=O)=O)c(F)c1 (centres undefined)
Ki ([1]; cho-k1): Not Active | inhibition [2]: inactive

CC(C(=O)NCc1ccc(C(F)(F)F)nc1SCc1cccs1)c1ccc(NS(C)(=O)=O)c(F)c1 (centres undefined)
Ki ([1]; read-out: Ki): 15 nM | inhibition [2]: inactive

C[C@@H](C(=O)NCc1ccc(C(F)(F)F)nc1SC1CCCCC1)c1ccc(NS(C)(=O)=O)c(F)c1
Ki ([1]; read-out: Ki): 43.5 nM | inhibition [2]: inactive

CC(C(=O)NCc1ccc(C(F)(F)F)nc1SCc1ccccc1Cl)c1ccc(NS(C)(=O)=O)c(F)c1 (centres undefined)
Ki ([1]; read-out: Ki): 4.9 nM | IC50 [2]: 620 nM

CC(C(=O)NCc1ccc(C(F)(F)F)nc1SCCOc1ccccc1)c1ccc(NS(C)(=O)=O)c(F)c1 (centres undefined)
Ki ([1]; read-out: Ki): 2.3 nM | IC50 [2]: 118 nM

CC(C(=O)NCc1ccc(C(F)(F)F)nc1SC1CCCCC1C)c1ccc(NS(C)(=O)=O)c(F)c1 (centres undefined)
Ki ([1]; read-out: Ki): 1.9 nM | inhibition [2]: inactive
